Reference: ChEMBL document CHEMBL4382192, “Discovery of a potent dual ALK and EGFR T790M inhibitor” (Eur J Med Chem, 2017)

Legend:
[1] = molecular target: Tyrosine-protein kinase Fyn (Homo sapiens) (UniProt P06241); test: Binding affinity to wild-type human partial length FYN (T243 to L534 residues) expressed in bacterial expression system assessed as residual binding level at 1 uM by Kinomescan method relative to control
[2] = molecular target: Cyclin-dependent kinase 7 (Homo sapiens) (UniProt P50613); test: Binding affinity to wild-type human full length CDK7 (M1 to L344 residues) expressed in mammalian expression system assessed as residual binding level at 1 uM by Kinomescan method relative to control
[3] = tested on: Receptor-type tyrosine-protein kinase FLT3 (Homo sapiens), P36888 [R834Q]; test: Binding affinity to human partial length FLT3 R834Q mutant (V592 to Y969 residues) expressed in mammalian expression system assessed as residual binding level at 1 uM by Kinomescan method relative to control
How it was run: (§1)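 Kinome-wide selectivity panel run by the KINOMEscan method, with the test compound at a single concentration of 1 μM. Wild-type and mutant kinases were profiled in the same screen.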

[4] = molecular target: Leucine-rich repeat serine/threonine-protein kinase 2 (Homo sapiens) (UniProt Q5S007); test: Binding affinity to wild-type human partial length LRRK2 (H970 to E2527 residues) expressed in mammalian expression system assessed as residual binding level at 1 uM by Kinomescan method relative to control
[5] = molecular target: Receptor tyrosine-protein kinase erbB-4 (Homo sapiens, UniProt Q15303); test: Binding affinity to wild-type human partial length ERBB4 (L690 to K994 residues) expressed in bacterial expression system assessed as residual binding level at 1 uM by Kinomescan method relative to control
[6] = molecular target: Serine/threonine-protein kinase Nek5 (Homo sapiens) (UniProt Q6P3R8); test: Binding affinity to wild-type human partial length NEK5 (M1 to M279 residues) expressed in bacterial expression system assessed as residual binding level at 1 uM by Kinomescan method relative to control
[7] = molecular target: Tyrosine-protein kinase Fes/Fps (Homo sapiens) (UniProt P07332); test: Binding affinity to wild-type human partial length FES (I527 to R822 residues) expressed in bacterial expression system assessed as residual binding level at 1 uM by Kinomescan method relative to control
[8] = molecular target: Activin receptor type-2A (Homo sapiens) (UniProt P27037); test: Binding affinity to wild-type human ACVR2A (V171 to T499 residues) expressed in bacterial expression system assessed as residual binding level at 1 uM by Kinomescan method relative to control
[9] = molecular target: Serine/threonine-protein kinase Nek11 (Homo sapiens) (UniProt Q8NG66); test: Binding affinity to wild-type human partial length NEK11 (M1 to E313 residues) expressed in mammalian expression system assessed as residual binding level at 1 uM by Kinomescan method relative to control
[10] = molecular target: G protein-coupled receptor kinase 4 (Homo sapiens) (UniProt P32298); test: Binding affinity to wild-type human full length GRK4 (M1 to C578 residues) expressed in bacterial expression system assessed as residual binding level at 1 uM by Kinomescan method relative to control
[11] = molecular target: Serine/threonine-protein kinase PAK 4 (Homo sapiens) (UniProt O96013); test: Binding affinity to wild-type human partial length PAK4 (Q144 to R438 residues) expressed in bacterial expression system assessed as residual binding level at 1 uM by Kinomescan method relative to control
[12] = molecular target: Dual serine/threonine and tyrosine protein kinase (Homo sapiens) (UniProt Q6XUX3); test: Binding affinity to wild-type human full length RIPK5 (M1 to T929 residues) expressed in mammalian expression system assessed as residual binding level at 1 uM by Kinomescan method relative to control
[13] = tested on: Epidermal growth factor receptor (Homo sapiens), P00533 [L858R]; test: Binding affinity to human partial length EGFR L858R mutant (R669 to V1011 residues) expressed in bacterial expression system assessed as residual binding level at 1 uM by Kinomescan method relative to control; how it was run: as §1
[14] = molecular target: CYP3A4 (Homo sapiens, UniProt P08684); test: Residual activity of CYP3A4 in human liver microsomes at 10 uM using midazolam 1-hydroxylase as substrate preincubated for 5 mins followed by NADPH addition measured after 15 mins by LC/MS/MS analysis relative to control; details: probe midazolam (1-hydroxylation)
[15] = molecular target: Eukaryotic translation initiation factor 2-alpha kinase 1 (Homo sapiens) (UniProt Q9BQI3); test: Binding affinity to wild-type human partial length EIF2AK1 (Q147 to E603 residues) expressed in mammalian expression system assessed as residual binding level at 1 uM by Kinomescan method relative to control
[16] = molecular target: Calcium/calmodulin-dependent protein kinase type II subunit delta (Homo sapiens) (UniProt Q13557); test: Binding affinity to wild-type human partial length CAMK2D (M1 to E329 residues) expressed in bacterial expression system assessed as residual binding level at 1 uM by Kinomescan method relative to control
[17] = tested on: Receptor-type tyrosine-protein kinase FLT3 (Homo sapiens), P36888 [D835V]; test: Binding affinity to human partial length FLT3 D835V mutant (V592 to Y969 residues) expressed in bacterial expression system assessed as residual binding level at 1 uM by Kinomescan method relative to control; how it was run: as §1
[18] = molecular target: Mitogen-activated protein kinase kinase kinase 2 (Homo sapiens) (UniProt Q9Y2U5); test: Binding affinity to wild-type human partial length MAP3K2 (S315 to H619 residues) expressed in mammalian expression system assessed as residual binding level at 1 uM by Kinomescan method relative to control
[19] = tested on: Epidermal growth factor receptor (Homo sapiens), P00533 [T790M]; test: Binding affinity to human partial length EGFR T790M mutant (R669 to G1022 residues) expressed in mammalian expression system assessed as residual binding level at 1 uM by Kinomescan method relative to control; how it was run: as §1
[20] = molecular target: Ribosomal protein S6 kinase alpha-4 (Homo sapiens) (UniProt O75676); test: Binding affinity to wild-type human partial length N-terminal RPS6KA4 kinase domain 1 expressed in bacterial expression system assessed as residual binding level at 1 uM by Kinomescan method relative to control
[21] = molecular target: Activated CDC42 kinase 1 (Homo sapiens, UniProt Q07912); test: Binding affinity to wild-type human partial length TNK2 (S159 to D474 residues) expressed in bacterial expression system assessed as residual binding level at 1 uM by Kinomescan method relative to control
[22] = molecular target: Homeodomain-interacting protein kinase 3 (Homo sapiens) (UniProt Q9H422); test: Binding affinity to wild-type human partial length HIPK3 (M153 to N562 residues) expressed in mammalian expression system assessed as residual binding level at 1 uM by Kinomescan method relative to control
[23] = molecular target: Mast/stem cell growth factor receptor Kit (Homo sapiens) (UniProt P10721); test: Binding affinity to wild-type human partial length autoinhibited KIT (Y545 to D952 residues) expressed in mammalian expression system assessed as residual binding level at 1 uM by Kinomescan method relative to control

Chain of Serine/threonine-protein kinase PAK 4 (Homo sapiens) (O96013 whole entry, looked up, the tested form may be a part): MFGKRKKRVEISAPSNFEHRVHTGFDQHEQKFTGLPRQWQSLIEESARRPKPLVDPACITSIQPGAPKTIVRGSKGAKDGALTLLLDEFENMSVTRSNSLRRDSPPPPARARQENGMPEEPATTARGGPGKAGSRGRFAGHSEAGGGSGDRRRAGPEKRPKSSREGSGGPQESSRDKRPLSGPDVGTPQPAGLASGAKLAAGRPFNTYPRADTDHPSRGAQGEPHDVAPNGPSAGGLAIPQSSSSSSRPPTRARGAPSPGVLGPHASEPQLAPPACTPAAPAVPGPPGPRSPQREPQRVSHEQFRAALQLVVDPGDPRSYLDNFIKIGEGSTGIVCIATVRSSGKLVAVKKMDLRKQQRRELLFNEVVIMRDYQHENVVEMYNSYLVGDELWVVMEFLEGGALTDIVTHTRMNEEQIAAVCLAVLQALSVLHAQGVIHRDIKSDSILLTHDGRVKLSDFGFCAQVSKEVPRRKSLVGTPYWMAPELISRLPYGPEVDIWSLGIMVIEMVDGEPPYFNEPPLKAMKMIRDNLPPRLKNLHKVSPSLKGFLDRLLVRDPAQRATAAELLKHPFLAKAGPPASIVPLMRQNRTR
Chain of Leucine-rich repeat serine/threonine-protein kinase 2 (Homo sapiens) (Q5S007 whole entry, the tested form may be a part): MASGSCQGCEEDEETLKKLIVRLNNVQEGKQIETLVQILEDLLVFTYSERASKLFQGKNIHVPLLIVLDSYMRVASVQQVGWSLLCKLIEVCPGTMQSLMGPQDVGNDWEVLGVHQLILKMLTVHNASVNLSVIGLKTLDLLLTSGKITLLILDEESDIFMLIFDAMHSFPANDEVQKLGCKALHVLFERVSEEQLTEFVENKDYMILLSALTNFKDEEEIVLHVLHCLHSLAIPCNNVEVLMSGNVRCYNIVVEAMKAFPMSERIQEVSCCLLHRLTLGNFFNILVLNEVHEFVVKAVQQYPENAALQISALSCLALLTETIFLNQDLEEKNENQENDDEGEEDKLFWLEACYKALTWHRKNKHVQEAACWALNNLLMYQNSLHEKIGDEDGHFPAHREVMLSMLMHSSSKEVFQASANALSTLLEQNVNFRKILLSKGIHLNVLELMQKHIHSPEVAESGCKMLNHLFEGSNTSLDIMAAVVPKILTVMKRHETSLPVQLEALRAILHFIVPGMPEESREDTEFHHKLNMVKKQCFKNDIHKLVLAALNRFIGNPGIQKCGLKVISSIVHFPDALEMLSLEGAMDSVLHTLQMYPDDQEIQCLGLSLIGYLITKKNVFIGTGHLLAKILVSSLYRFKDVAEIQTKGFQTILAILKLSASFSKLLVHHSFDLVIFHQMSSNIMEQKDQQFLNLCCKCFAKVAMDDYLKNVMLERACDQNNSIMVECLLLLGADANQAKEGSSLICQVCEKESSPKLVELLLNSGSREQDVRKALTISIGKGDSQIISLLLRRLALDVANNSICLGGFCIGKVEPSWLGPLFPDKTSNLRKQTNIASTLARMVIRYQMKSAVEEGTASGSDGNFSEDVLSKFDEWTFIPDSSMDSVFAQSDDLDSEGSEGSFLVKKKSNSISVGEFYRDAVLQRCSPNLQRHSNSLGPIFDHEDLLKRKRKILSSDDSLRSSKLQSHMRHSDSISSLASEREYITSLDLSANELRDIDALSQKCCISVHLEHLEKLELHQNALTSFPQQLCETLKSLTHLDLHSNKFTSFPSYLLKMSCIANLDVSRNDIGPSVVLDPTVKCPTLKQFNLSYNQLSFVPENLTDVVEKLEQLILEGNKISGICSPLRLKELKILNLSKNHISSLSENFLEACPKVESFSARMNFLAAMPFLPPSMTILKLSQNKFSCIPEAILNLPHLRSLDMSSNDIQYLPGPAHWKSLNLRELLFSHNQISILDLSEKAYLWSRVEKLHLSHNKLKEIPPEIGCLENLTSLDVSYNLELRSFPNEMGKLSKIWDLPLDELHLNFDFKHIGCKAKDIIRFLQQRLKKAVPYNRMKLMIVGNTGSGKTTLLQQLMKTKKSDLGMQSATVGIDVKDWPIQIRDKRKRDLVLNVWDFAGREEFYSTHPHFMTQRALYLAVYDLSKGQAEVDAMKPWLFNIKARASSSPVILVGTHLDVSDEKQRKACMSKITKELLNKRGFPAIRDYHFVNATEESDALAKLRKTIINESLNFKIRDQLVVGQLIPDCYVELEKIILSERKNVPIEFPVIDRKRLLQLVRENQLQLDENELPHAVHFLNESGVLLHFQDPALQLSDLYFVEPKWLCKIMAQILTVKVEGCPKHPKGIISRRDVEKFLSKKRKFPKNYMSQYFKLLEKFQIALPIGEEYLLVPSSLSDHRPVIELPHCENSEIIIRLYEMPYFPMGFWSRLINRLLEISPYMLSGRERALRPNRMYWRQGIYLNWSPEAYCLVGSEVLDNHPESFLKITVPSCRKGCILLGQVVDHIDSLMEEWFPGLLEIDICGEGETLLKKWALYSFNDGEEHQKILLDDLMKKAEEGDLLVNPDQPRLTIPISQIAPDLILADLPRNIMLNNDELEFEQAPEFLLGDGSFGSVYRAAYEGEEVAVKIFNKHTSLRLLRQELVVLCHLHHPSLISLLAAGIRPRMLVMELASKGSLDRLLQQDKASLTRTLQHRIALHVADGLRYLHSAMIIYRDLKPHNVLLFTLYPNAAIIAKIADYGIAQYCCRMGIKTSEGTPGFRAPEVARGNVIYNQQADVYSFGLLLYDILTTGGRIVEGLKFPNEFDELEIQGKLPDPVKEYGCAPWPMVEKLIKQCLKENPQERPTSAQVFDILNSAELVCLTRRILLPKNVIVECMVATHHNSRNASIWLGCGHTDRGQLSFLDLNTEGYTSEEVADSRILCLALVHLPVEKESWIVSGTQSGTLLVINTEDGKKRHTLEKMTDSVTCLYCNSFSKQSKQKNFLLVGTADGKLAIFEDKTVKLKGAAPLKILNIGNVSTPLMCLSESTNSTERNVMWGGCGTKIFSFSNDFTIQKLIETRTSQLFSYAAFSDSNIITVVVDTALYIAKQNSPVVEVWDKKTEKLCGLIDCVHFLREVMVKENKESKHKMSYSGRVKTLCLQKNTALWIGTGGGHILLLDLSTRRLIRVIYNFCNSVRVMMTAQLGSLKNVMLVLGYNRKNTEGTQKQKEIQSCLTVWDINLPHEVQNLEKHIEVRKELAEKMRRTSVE
Chain of G protein-coupled receptor kinase 4 (Homo sapiens) (P32298 whole entry, looked up, the tested form may be a part): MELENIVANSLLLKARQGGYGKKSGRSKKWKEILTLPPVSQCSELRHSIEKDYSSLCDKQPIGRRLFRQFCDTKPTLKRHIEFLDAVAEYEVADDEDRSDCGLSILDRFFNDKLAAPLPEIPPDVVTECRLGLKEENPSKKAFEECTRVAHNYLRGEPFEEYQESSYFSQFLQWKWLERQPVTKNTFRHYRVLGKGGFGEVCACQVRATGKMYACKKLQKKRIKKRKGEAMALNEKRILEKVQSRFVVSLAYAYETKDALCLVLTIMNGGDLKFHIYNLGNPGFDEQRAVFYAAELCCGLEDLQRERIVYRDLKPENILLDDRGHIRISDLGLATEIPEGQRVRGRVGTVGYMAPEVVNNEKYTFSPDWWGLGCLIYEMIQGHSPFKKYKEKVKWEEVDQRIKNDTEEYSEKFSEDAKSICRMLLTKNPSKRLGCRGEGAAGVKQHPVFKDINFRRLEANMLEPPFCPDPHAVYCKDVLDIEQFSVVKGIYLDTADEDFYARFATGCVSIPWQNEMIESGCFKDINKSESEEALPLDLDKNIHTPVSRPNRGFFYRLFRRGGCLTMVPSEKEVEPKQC
Chain of Calcium/calmodulin-dependent protein kinase type II subunit delta (Homo sapiens) (Q13557 whole entry, the tested form may be a part): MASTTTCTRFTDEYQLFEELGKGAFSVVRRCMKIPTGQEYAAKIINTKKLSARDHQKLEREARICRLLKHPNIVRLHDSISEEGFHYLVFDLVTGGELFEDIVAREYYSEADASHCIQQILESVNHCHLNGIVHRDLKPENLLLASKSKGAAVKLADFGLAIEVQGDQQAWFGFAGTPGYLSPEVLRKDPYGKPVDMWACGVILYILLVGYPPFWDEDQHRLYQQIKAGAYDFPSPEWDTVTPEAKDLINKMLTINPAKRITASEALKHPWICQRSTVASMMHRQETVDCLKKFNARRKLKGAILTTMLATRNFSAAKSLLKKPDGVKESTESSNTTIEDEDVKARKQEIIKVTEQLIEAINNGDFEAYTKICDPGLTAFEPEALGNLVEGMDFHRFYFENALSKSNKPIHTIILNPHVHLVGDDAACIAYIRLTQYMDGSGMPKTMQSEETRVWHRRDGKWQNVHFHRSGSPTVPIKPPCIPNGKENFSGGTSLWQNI
Chain of Tyrosine-protein kinase Fes/Fps (Homo sapiens) (P07332 whole entry, the tested form may be a part): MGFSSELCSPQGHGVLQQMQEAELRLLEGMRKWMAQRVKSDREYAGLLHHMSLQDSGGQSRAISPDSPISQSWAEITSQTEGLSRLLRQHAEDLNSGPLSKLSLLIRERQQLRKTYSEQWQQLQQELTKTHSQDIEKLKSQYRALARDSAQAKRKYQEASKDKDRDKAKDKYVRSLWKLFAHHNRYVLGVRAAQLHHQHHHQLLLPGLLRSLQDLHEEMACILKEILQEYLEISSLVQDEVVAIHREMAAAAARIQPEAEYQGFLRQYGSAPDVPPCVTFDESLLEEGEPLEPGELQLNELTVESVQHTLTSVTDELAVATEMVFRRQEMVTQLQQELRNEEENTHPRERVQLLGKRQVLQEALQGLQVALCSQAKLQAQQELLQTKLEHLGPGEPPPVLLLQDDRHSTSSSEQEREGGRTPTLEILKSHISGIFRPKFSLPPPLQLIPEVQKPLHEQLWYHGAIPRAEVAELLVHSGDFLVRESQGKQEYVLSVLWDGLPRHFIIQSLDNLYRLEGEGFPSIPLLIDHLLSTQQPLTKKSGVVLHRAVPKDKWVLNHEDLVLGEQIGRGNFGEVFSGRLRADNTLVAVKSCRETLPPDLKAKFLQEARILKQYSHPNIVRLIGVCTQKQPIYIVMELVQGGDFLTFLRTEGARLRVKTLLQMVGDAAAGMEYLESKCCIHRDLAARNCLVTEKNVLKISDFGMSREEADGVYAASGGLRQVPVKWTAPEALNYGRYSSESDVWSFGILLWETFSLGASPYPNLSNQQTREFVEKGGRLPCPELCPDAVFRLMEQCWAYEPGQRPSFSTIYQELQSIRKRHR

C=CC(=O)Nc1cc(Nc2ncc(Cl)c(Nc3ccccc3S(=O)(=O)C(C)C)n2)c(OC)cc1N(C)CCN(C)C
Activity [1]: 46% | Activity [2]: 21% | Activity [3]: 26% | Activity [4]: 1.7% | Activity [5]: 0% | Activity [6]: 80% | Activity [7]: 1.4% | Activity [8]: 96% | Activity [9]: 100% | Activity [10]: 91% | Activity [11]: 78% | Activity [12]: 60% | Activity [13]: 0% | Activity at […], 10 µM [14]: 44% | Activity [15]: 72% | Activity [16]: 41% | Activity [17]: 2.4% | Activity [18]: 32% | Activity [19]: 0% | Activity [20]: 99% | Activity [21]: 0.15% | Activity [22]: 87% | Activity [23]: 66%
